Experimental data reported in ChEMBL document CHEMBL4725260, “Bisphosphonate esters interact with HMG-CoA reductase membrane domain to induce its degradation” (Bioorg Med Chem, 2020).
The source made the active and inactive calls. The calls are words filed in the database; no cut-off is given here.

Columns and labels:
[1] = molecular target: T1, 3-hydroxy-3-methylglutaryl-coenzyme A reductase (Homo sapiens, UniProt P04035); assay: (§1) Induction of degradation of Flag-tagged human HMGCR-dCat-ELuc membrane domain (1 to 499 residues) expressed in HEK293 cells assessed as reduction in HMGCR-dCat-Eluc protein level after 4 hrs by luciferase reporter assay; format: cell-based
T1 sequence (P04035 whole entry): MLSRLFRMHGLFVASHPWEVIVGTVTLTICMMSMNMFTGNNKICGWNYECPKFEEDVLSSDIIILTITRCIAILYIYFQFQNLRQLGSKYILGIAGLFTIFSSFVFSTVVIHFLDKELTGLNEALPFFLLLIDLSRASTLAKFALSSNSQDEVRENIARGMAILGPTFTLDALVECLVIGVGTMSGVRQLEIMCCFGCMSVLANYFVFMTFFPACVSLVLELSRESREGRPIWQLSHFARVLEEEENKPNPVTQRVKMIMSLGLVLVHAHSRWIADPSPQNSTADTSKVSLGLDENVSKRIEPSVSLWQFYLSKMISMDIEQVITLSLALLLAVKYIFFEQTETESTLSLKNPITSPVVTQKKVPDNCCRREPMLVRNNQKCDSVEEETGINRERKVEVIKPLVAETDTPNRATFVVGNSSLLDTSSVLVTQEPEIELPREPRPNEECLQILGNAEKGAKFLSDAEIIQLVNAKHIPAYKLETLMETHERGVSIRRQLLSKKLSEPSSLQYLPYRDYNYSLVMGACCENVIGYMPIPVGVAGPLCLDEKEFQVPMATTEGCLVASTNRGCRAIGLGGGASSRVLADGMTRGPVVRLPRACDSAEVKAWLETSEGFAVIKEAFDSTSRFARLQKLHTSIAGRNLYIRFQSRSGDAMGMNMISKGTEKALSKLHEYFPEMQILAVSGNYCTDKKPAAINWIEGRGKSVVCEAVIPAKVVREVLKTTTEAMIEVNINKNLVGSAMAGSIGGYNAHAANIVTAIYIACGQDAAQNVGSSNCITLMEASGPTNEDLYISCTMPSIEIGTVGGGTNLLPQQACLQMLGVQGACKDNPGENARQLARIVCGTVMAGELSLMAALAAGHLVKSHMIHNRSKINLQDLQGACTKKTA
In short: (§2)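 HEK293 cells stably expressing HMGCR-dCat-ELuc (FLAG-tagged membrane domain, residues 1-499, emerald luciferase) in DMEM/10% FBS. Compound treatment 4 h, then remaining fusion quantified by luciferase luminescence. Normalized to 0.1% DMSO vehicle as % of control. EC50 given as mean ± SD of more than three independent dose-response experiments.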

[2] = system: HEK293; assay: Cytotoxicity against human HEK293 cells assessed as cell viability at 0.01 to 10 uM incubated for 4 hrs by CytoRed viability assay; format: cell-based; details: hek293, 4 h, dose 0.01-10 µM
In short: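 CytoRed esterase-based viability read in the same wells as the 4 h HMGCR-dCat-ELuc stable HEK293 degradation assay, just before luciferase measurement.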

[3] = molecular target: T2, 3-hydroxy-3-methylglutaryl-coenzyme A reductase (Homo sapiens) (UniProt P04035); assay: Induction of degradation of Flag-tagged human HMGCR-dCat-ELuc membrane domain (1 to 499 residues) expressed in HEK293 cells assessed as reduction in HMGCR-dCat-Eluc protein level at 10 uM after 4 hrs by luciferase reporter assay; format: cell-based; in short: as §2
T2 sequence (whole entry): T1 sequence (P04035 whole entry)

[4] = molecular target: T2, 3-hydroxy-3-methylglutaryl-coenzyme A reductase (Homo sapiens); assay: as §1; format: cell-based; in short: as §2
[5] = molecular target: T2, 3-hydroxy-3-methylglutaryl-coenzyme A reductase (Homo sapiens); assay: (§3) Binding affinity to Flag-tagged human HMGCR-dCat-ELuc membrane domain (1 to 499 residues) transfected in HEK293 cell membrane co-transfected with p-CMV-Insig1-myc-FLAG at 20 uM preincubated for 30 mins followed by irradiation with UV light for 3 mins by immunoprecipitation analysis; format: cell membranes
[6] = molecular target: T2, 3-hydroxy-3-methylglutaryl-coenzyme A reductase (Homo sapiens); assay: as §3, with “3 mins in presence of 50 to 200 uM SRP3042 by immunoprecipitation” for “3 mins by immunoprecipitation”; format: cell membranes
[7] = molecular target: T3, Insulin-induced gene 1 protein (Homo sapiens) (UniProt O15503); assay: Binding affinity to FLAG/myc-tagged Insig1 transfected in HEK293 cell membrane co-transfected with Flag-tagged human HMGCR-dCat-Eluc membrane domain (1 to 499 residues) at 20 uM preincubated for 30 mins followed by irradiation with UV light for 3 mins by immunoprecipitation analysis; format: cell membranes
T3 sequence (whole entry): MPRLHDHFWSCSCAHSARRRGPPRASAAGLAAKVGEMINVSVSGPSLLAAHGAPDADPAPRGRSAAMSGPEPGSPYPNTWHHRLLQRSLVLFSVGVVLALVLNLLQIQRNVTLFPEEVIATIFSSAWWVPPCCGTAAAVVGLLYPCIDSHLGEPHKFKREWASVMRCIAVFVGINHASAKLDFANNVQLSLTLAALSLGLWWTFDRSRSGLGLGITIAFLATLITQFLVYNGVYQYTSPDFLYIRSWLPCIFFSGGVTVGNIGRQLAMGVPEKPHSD

[8] = system: HEK293; assay: Cytotoxicity against human HEK293 cells assessed as reduction in cell viability at 10 uM incubated for 4 hrs by CytoRed viability assay; format: cell-based; details: hek293, 4 h
In short: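 HEK293 cells stably expressing HMGCR-dCat-ELuc (HMGCR residues 1-499 with FLAG tag and emerald luciferase) are grown in DMEM with 10% FBS and penicillin-streptomycin at 5% CO2. Cells are dosed for 4 h. CytoRed, which reads cellular esterase activity, is measured in the same wells just before the luciferase read. The vehicle is 0.1% DMSO.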

| EC50 ([1]; read-out: EC50) [µM] | Compound | Activity [2] | other results |
| --- | --- | --- | --- |
| – | CCOP(=O)(OCC)C(=Cc1ccc(O)c(C(C)(C)C)c1)P(=O)(OCC)OCC | Non-Toxic | EC50 ([1]; hek293): Not Active; Activity [3]: inactive |
| 0.417 | C#CCCC1(CCOP(=O)(OC(C)C)C(Cc2cc(C(C)(C)C)nc(C(C)(C)C)c2)P(=O)(OC(C)C)OC(C)C)N=N1 (stereo not drawn) | Non-Toxic | Activity [4]: Dose-dependent effect; Activity [5]: Active; Activity [6]: inactive; Activity [7]: inactive |
| 1.46 | CC(C)OP(=O)(OC(C)C)C(Cc1cc(I)cc(C(C)(C)C)c1)P(=O)(OC(C)C)OC(C)C | Non-Toxic | – |
| 0.317 | CC(C)OP(=O)(OC(C)C)C(Cc1cc(C(C)(C)C)cc(C(C)(C)C)c1)P(=O)(OC(C)C)OC(C)C | Non-Toxic | – |
| 0.795 | C#CCCOP(=O)(OC(C)C)C(Cc1cc(C(C)(C)C)nc(C(C)(C)C)c1)P(=O)(OC(C)C)OC(C)C (stereo not drawn) | Non-Toxic | – |
| – | CC(C)OP(=O)(O)C(Cc1cc(C(C)(C)C)nc(C(C)(C)C)c1)P(=O)(OC(C)C)OC(C)C (stereo not drawn) | Non-Toxic | EC50 ([1]; hek293): Not Active; Activity [3]: inactive |
| 1.34 | CC(C)OP(=O)(OC(C)C)C(=Cc1cc(C(C)(C)C)c(O)c(C(C)(C)C)c1)P(=O)(OC(C)C)OC(C)C | – | Activity [8]: Toxic |
| 0.876 | CC(C)OP(=O)(OC(C)C)C(Cc1cc(C(C)(C)C)c(O)c(C(C)(C)C)c1)P(=O)(OC(C)C)OC(C)C [APOMINE] | Non-Toxic | – |
| 3.54 | C#Cc1cc(CC(P(=O)(OC(C)C)OC(C)C)P(=O)(OC(C)C)OC(C)C)cc(C(C)(C)C)c1 | Non-Toxic | – |
| – | C#Cc1cc(CC(P(=O)(OC(C)C)OC(C)C)P(=O)(OC(C)C)OC(C)C)cc(N=[N+]=[N-])c1 | Non-Toxic | EC50 ([1]; hek293): Not Active; Activity [3]: inactive |
| 0.153 | CC(C)OP(=O)(OC(C)C)C(Cc1cc(C(C)(C)C)nc(C(C)(C)C)c1)P(=O)(OC(C)C)OC(C)C | Non-Toxic | Activity [4]: Dose-dependent effect |
| – | CCOP(=O)(OCC)C(=Cc1ccc(O)cc1)P(=O)(OCC)OCC | Non-Toxic | EC50 ([1]; hek293): Not Active; Activity [3]: inactive |
| 0.633 | C#CCOP(=O)(OC(C)C)C(Cc1cc(C(C)(C)C)nc(C(C)(C)C)c1)P(=O)(OC(C)C)OC(C)C (stereo not drawn) | Non-Toxic | – |
| 1.66 | CC(C)OP(=O)(OC(C)C)C(Cc1cc(N=[N+]=[N-])cc(C(C)(C)C)c1)P(=O)(OC(C)C)OC(C)C | Non-Toxic | – |
| 1.16 | CCOP(=O)(OCC)C(=Cc1cc(C(C)(C)C)cc(C(C)(C)C)c1)P(=O)(OCC)OCC | Non-Toxic | – |

| Compound | EC50 ([1]; read-out: EC50) [µM] | Activity [2] | other results |
| --- | --- | --- | --- |
| CCOP(=O)(OCC)C(Cc1cc(C(C)(C)C)c(O)c(C(C)(C)C)c1)P(=O)(OCC)OCC | 2.77 | Non-Toxic | – |
| CCOP(=O)(OCC)C(=Cc1cc(C(C)(C)C)c(O)c(C(C)(C)C)c1)P(=O)(OCC)OCC | 1.1 | – | Activity [8]: Toxic |
